≈ marks a conversion by molar mass, not a printed value. Calls of active or inactive are those of the source. The rule behind the calls is not given here.
Columns and labels:
Staphylococcus aureus [1] = experiment: Antibacterial activity against Staphylococcus aureus ATCC 6538 by micro dilution susceptibility test; assay type: functional
Summary of the method: (§1)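 Microbroth dilution MIC in Mueller–Hinton broth following CLSI guidelines, vancomycin as positive control; resazurin added as visible growth indicator. Assays run at least in triplicate.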

Staphylococcus aureus [2] = experiment: Antibacterial activity against methicillin-resistant Staphylococcus aureus JCSC 4788 by micro dilution susceptibility test; assay type: functional; summary of the method: as §1
Staphylococcus aureus [3] = experiment: Induction of membrane disruption in methicillin-resistant Staphylococcus aureus JCSC 4788 assessed as increase in fluorescence intensity at 0.25 to 8 ug/ml measured after 3 hrs by SYTOX green dye based fluorescence assay; assay type: functional, organism-based
Summary of the method: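 Exponential-phase MRSA JCSC 4788 washed and set to OD620 0.4 in 0.85% NaCl, exposed to serial compound concentrations for 3 h, then 3 μM SYTOX Green for 20 min. Fluorescence read at ex 504/em 523 nm with melittin as positive control and vancomycin as comparator; mean ± SD, n = 3.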

Salmonella typhi = experiment: Antibacterial activity against Salmonella typhi CMCC 44102 by micro dilution susceptibility test; assay type: functional, Salmonella enterica subsp. enterica serovar Typhi; details: Salmonella enterica; summary of the method: as §1
Enterococcus faecalis = experiment: Antibacterial activity against Enterococcus faecalis ATCC 29212 by micro dilution susceptibility test; assay type: functional
Summary of the method: (§2)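 Microbroth dilution MIC in Mueller–Hinton broth following CLSI guidelines, with vancomycin as positive control; assays run at least in triplicate.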

Bacillus cereus = experiment: Antibacterial activity against Bacillus cereus ATCC 10876 by micro dilution susceptibility test; assay type: functional; summary of the method: as §2
[4] = tested on: Staphylococcus epidermidis; experiment: Antibacterial activity against Staphylococcus epidermidis ATCC 12228 by micro dilution susceptibility test; assay type: functional; summary of the method: as §2
Paenibacillus polymyxa [5] = experiment: Antibacterial activity against Bacillus polymyxa GIM 1.467 by micro dilution susceptibility test; assay type: functional; summary of the method: as §2
Staphylococcus aureus [6] = experiment: Antibacterial activity against methicillin-resistant Staphylococcus aureus JCSC 4788 in Balb/c mouse skin infection model assessed as reduction in skin ulcer formation at 40 ug administered as single dose via intradermal route measured 3 to 8 days post-infection; assay type: functional, organism-based
Summary of the method: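 Female BALB/c mice (18–20 g) injected intradermally in abdominal skin with 0.1 mL of MRSA JCSC 4788 (1×10^8 CFU) mixed with a single 40 μg dose in DMSO; DMSO-vehicle controls. Body weight and lesion size recorded daily for 11 days, ulcers imaged at 3 and 8 days; n = 6, mean ± SD.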

Paenibacillus polymyxa [7] = experiment: Antibacterial activity against Bacillus polymyxa ATCC 842 by micro dilution susceptibility test; assay type: functional; summary of the method: as §2
Enterococcus faecium = experiment: Antibacterial activity against vancomycin-resistant Enterococcus faecium by micro dilution susceptibility test; assay type: functional; summary of the method: as §1
Shigella dysenteriae = experiment: Antibacterial activity against Shigella dysenteriae CMCC 51252 by micro dilution susceptibility test; assay type: functional; summary of the method: as §1
Escherichia coli = experiment: Antibacterial activity against Escherichia coli ATCC 8739 by micro dilution susceptibility test; assay type: functional; summary of the method: as §2
Cutibacterium acnes = experiment: Antibacterial activity against Propionicibacterium acnes ATCC 6919 by micro dilution susceptibility test; assay type: functional
Summary of the method: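 Microbroth dilution MIC in Mueller–Hinton broth following CLSI guidelines; […]; resazurin added as visible growth indicator; vancomycin positive control; at least triplicate.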

Candida albicans = experiment: Antibacterial activity against Candida albicans ATCC 10231 by micro dilution susceptibility test; assay type: functional; summary of the method: as §2

SMILES | MIC (Staphylococcus aureus [1]) [µg/mL] | MIC (Staphylococcus aureus [2]) [µg/mL] | further results
CCCC(=O)c1c(O)cc(O)c2c1OC1=C(C(=O)C(C)(C)C(=O)C1(C)C)C2CC(C)C (configuration not stated) | 2 (≈ 4.67 µM) | 2 (≈ 4.67 µM) | –
CC(C)CC1C2=C(Oc3c(C=O)c(O)cc(O)c31)C(C)(C)C(=O)C(C)(C)C2=O (configuration not stated) | 128 (≈ 331 µM) | 128 (≈ 331 µM) | –
CC[C@H](C)[C@H](NC(=O)CN)C(=O)NCC(=O)N[C@@H](C)C(=O)N[C@H](C(=O)N[C@@H](CC(C)C)C(=O)N[C@@H](CCCCN)C(=O)N[C@H](C(=O)N[C@@H](CC(C)C)C(=O)N[C@H](C(=O)N[C@H](C(=O)NCC(=O)N[C@@H](CC(C)C)C(=O)N1CCC[C@H]1C(=O)N[C@@H](C)C(=O)N[C@@H](CC(C)C)C(=O)N[C@H](C(=O)N[C@@H](CO)C(=O)N[C@@H](Cc1c[nH]c2ccccc12)C(=O)N[C@H](C(=O)N[C@@H](CCCCN)C(=O)N[C@@H](CCCNC(=N)N)C(=O)N[C@@H](CCCCN)C(=O)N[C@@H](CCCNC(=N)N)C(=O)N[C@@H](CCC(N)=O)C(=O)N[C@@H](CCC(N)=O)C(N)=O)[C@@H](C)CC)[C@@H](C)CC)[C@@H](C)O)[C@@H](C)O)C(C)C)C(C)C | – | – | Activity (Staphylococcus aureus [3]): Active
CCCCCCCCCCC(=O)c1c(O)cc(O)c2c1OC1=C(C(=O)C(C)(C)C(=O)C1(C)C)C2CC(C)C (configuration not stated) | 1 (≈ 1.9 µM) | 1 (≈ 1.9 µM) | –
CC(C)CC1C2=C(Oc3c(C(=O)C(C)C)c(O)cc(O)c31)C(C)(C)C(=O)C(C)(C)C2=O (configuration not stated) | 4 (≈ 9.33 µM) | 4 (≈ 9.33 µM) | –
CCCCCCCCCCCC(=O)c1c(O)cc(O)c2c1OC1=C(C(=O)C(C)(C)C(=O)C1(C)C)C2CC(C)C (configuration not stated) | 8 (≈ 14.8 µM) | 8 (≈ 14.8 µM) | –
CCC(=O)c1c(O)cc(O)c2c1OC1=C(C(=O)C(C)(C)C(=O)C1(C)C)C2CC(C)C (configuration not stated) | 2 (≈ 4.83 µM) | 2 (≈ 4.83 µM) | –
CCCCCC(=O)c1c(O)cc(O)c2c1OC1=C(C(=O)C(C)(C)C(=O)C1(C)C)C2CC(C)C (configuration not stated) | 0.5 (≈ 1.1 µM) | 0.5 (≈ 1.1 µM) | –
CN[C@H](CC(C)C)C(=O)N[C@H]1C(=O)N[C@@H](CC(N)=O)C(=O)N[C@H]2C(=O)N[C@H]3C(=O)N[C@H](C(=O)N[C@H](C(=O)O)c4cc(O)cc(O)c4-c4cc3ccc4O)[C@H](O)c3ccc(c(Cl)c3)Oc3cc2cc(c3O[C@@H]2O[C@H](CO)[C@@H](O)[C@H](O)[C@H]2O[C@H]2C[C@](C)(N)[C@H](O)[C@H](C)O2)Oc2ccc(cc2Cl)[C@H]1O [VANCOMYCIN] | 0.5 to 1 (≈ 0.345 to 0.69 µM) | – | MIC (Salmonella typhi): > 32 µg/mL; MIC (Enterococcus faecalis): 0.5 µg/mL (≈ 0.345 µM); MIC (Bacillus cereus): 0.5 µg/mL (≈ 0.345 µM); MIC [4]: 0.5 µg/mL (≈ 0.345 µM); MIC (Paenibacillus polymyxa [5]): > 32 µg/mL; Activity (Staphylococcus aureus [3]): inactive; Activity (Staphylococcus aureus [6]): Active; MIC (Paenibacillus polymyxa [7]): > 32 µg/mL; MIC (Enterococcus faecium): > 32 µg/mL; MIC (Shigella dysenteriae): > 32 µg/mL; MIC (Escherichia coli): > 32 µg/mL; MIC (Cutibacterium acnes): 0.5 µg/mL (≈ 0.345 µM); MIC (Candida albicans): > 32 µg/mL
CC(C)CC1C2=C(Oc3c(C(=O)Cc4ccccc4)c(O)cc(O)c31)C(C)(C)C(=O)C(C)(C)C2=O (configuration not stated) | 4 (≈ 8.39 µM) | 4 (≈ 8.39 µM) | –
CC(C)CC1C2=C(Oc3c(C(=O)C4CCCCC4)c(O)cc(O)c31)C(C)(C)C(=O)C(C)(C)C2=O (configuration not stated) | 2 (≈ 4.27 µM) | 4 (≈ 8.54 µM) | –
CC(C)CC(=O)c1c(O)cc2c(c1O)C(CC(C)C)C1=C(O2)C(C)(C)C(=O)C(C)(C)C1=O (configuration not stated) | 1 (≈ 2.26 µM) | 1 (≈ 2.26 µM) | –
CC(=O)c1c(O)cc(O)c2c1OC1=C(C(=O)C(C)(C)C(=O)C1(C)C)C2CC(C)C (configuration not stated) | 4 (≈ 9.99 µM) | 4 (≈ 9.99 µM) | –
